The target of series [1] is Estrogen receptor (Rattus norvegicus) (UniProt P06211+Q62986).
For series [2], the target named is Estrogen receptor (Homo sapiens) (UniProt P03372).
The species named for series [3] is Homo sapiens. Description: The compound was evaluated for the optical density at concentration 10E-6 M in MCF-7 cell culture in the presence of estradiol. It counts as ADME. In a few lines:
(§1)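 MCF-7 cells seeded at 10000 cells/mL in 96-well dishes and cultured 24 h. Compound (final 10⁻⁷, 10⁻⁶ or 10⁻⁵ M) was then added together with estradiol at 10⁻⁸ M final to test whether estradiol antagonizes growth inhibition. After 5 days, cells were ethanol-fixed (90%) and hematoxylin-stained, and optical density was read at 540 nm.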

The species entered for series [4] is Homo sapiens. Description: The compound was evaluated for the optical density at concentration 10E-5 M in MCF-7 cell culture. It counts as ADME.
Series [5] is filed under the species Homo sapiens. Description: The compound was evaluated for the optical density at concentration 10E-6 M in MCF-7 cell culture. It counts as ADME.
For series [6], the species on record is Homo sapiens. Description: The compound was evaluated for the optical density at concentration 10E-7 M in MCF-7 cell culture. It counts as ADME.
The species entered for series [7] is Homo sapiens. Description: The compound was evaluated for the optical density at concentrations 10E-5 M in MCF-7 cell culture in the presence of estradiol. It counts as ADME. In a few lines: as §1
The species named for series [8] is Homo sapiens. Description: The compound was evaluated for the optical density at concentrations 10E-7 M in MCF-7 cell culture in the presence of estradiol. It counts as ADME. The method, boiled down: as §1

Estrogen receptor (Homo sapiens), sequence (P03372 whole entry, looked up): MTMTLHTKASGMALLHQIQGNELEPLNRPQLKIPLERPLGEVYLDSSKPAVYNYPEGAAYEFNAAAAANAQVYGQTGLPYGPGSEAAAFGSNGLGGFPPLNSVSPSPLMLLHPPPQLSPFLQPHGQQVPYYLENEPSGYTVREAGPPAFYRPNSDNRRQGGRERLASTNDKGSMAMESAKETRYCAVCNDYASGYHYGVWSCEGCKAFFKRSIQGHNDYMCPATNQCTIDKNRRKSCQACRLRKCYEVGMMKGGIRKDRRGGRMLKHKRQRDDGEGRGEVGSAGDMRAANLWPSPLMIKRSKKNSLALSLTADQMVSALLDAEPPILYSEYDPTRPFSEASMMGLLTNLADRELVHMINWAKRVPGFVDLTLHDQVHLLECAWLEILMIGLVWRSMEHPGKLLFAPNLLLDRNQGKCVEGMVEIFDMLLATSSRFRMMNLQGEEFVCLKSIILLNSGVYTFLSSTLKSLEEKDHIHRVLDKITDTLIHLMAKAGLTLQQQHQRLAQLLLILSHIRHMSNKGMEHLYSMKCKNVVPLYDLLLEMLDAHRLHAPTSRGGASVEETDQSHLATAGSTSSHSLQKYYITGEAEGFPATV

Consider `CN(C)CCOc1ccc(C2=C(c3ccccc3)CCc3ccccc32)cc1`, for which the Affinity in series [1] amounted to 0.5; in series [2], 0.02. Also, the Optical density in the series listed under Homo sapiens [3] amounted to 0.385; in the series filed under Homo sapiens [4] it was 0.049; in the series listed under Homo sapiens [5], 0.288; in the series listed under Homo sapiens [6], 0.39; in the series filed under Homo sapiens [7], 0.079; in the series filed under Homo sapiens [8], 0.45.
With `CN(C)CCOc1ccc(C2=C(c3ccccc3)CCCc3ccccc32)cc1`, the Affinity in series [1] was found to be 1; in series [2], 0.02. Besides, the Optical density in the series filed under Homo sapiens [3] is 0.438; in the series filed under Homo sapiens [4] it was 0.058; in the series filed under Homo sapiens [5] it was 0.182; in the series filed under Homo sapiens [6] it was 0.244; in the series filed under Homo sapiens [7], 0.098; in the series listed under Homo sapiens [8], 0.379.

(Values after ChEMBL document CHEMBL1123514 (J Med Chem, 1986).)
